Screens (PubChem BioAssay)
PPC-1+TRAIL kill = kills PPC-1 cancer cells in the presence of TRAIL. cell killing (% activity), % at 4 µM or 5 µM. PPC-1 cells + TRAIL, ATPLite viability luminescence. 220,000 compounds, 0.41% hits;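 active = cell killing above 50% in the first pass at 4 µM, then a duplicate retest at 5 µM averaging 50% or more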;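 note: plate controls were cells with TRAIL plus DMSO for no effect and medium-only wells lacking cells for full effect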
FLuc inh counter = counter-screen for luciferase assay inhibitors: firefly luciferase inhibition. P08659. ATPLite firefly luciferase biochemical luminescence, 10 min. inhibition, % at 10 µM. 200,000 compounds, 1.5% hits. AID 1006;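 active = inhibition above about 50% when tested at 10 µM, limit read from the data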
Target sequence (P08659 whole entry, looked up): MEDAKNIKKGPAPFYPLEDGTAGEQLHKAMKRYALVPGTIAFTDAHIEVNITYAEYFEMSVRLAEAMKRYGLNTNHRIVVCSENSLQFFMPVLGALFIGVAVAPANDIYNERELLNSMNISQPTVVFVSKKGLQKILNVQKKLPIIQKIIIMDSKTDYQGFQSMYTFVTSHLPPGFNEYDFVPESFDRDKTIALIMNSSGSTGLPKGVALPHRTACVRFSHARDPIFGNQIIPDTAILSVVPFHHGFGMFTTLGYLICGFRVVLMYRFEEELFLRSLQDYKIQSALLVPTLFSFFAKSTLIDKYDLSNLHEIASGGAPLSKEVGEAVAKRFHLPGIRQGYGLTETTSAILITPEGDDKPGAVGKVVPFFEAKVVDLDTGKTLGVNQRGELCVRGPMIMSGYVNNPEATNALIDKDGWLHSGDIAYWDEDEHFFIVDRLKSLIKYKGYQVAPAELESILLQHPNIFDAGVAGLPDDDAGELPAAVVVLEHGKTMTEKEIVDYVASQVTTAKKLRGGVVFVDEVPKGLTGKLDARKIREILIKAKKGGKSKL
TRAIL sens C8 = sensitizes caspase-8 expressing cells to TRAIL. NB7+C8 cells + TRAIL, ATPlite viability luminescence. inhibition (viability loss, TRAIL sensitization), % at 10 µM. 360,000 compounds, 1% hits;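 active = compounds causing at least 50% loss of cell viability in the single-dose screen, relative to plate controls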
HSP90 inh = inhibitors of HSP90 luciferase refolding in rabbit reticulocyte lysate. luciferase refolding luminescence, 3 h. inhibition, % at 5.6 µM. 290,000 compounds, 0.91% hits;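 active = inhibition above the screen-wide mean plus 3 SD, computed separately per campaign, cut at about 16% in these data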;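 note: 0% = DMSO wells and 100% = 60 µM geldanamycin wells; inhibitors lower the luminescence because luciferase stays unfolded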
FLuc stim CS = firefly luciferase counter-screen for stimulation assays; ATPlite luciferase biochemical, luminescence, 10 min; 0 = ATP-free wells, 1 = DMSO control; activation factor at 10 µM; 200,000 tested, under 10 active;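 active = luciferase activation factor, scaled between plate controls, of at least 2 with compound at 10 µM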
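Assay system – cell-free luciferase reagent · Medium – PBS-based ATP solution · Dosing – test compounds dosed from 2 mM stocks in 100% DMSO · Timing – 10 min, room temperature · Technique – light output (luminescence) · Measure – luminescence gain marking luciferase activators · Controls – No-ATP low control, compound-free enzyme-plus-ATP high control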
STAT3 inh = STAT3 signaling inhibition | 190,000 compounds, 0.89% hits | inhibition, % at 5.5 µM | AID 862 | U3A cells, IL-6 STAT3-luciferase reporter, luminescence; host cell line lacks STAT1;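 active = inhibition above the mean inhibition across all screened compounds plus 3 SD, cut at about 44% in these data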;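 note: 0% = DMSO only wells and 100% = 100 µM nifuroxazide control wells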
* = called active by the depositor; / = not tested or not shown. Only some compounds are listed: those with a hit (about 2.2% of all), similar ones and a draw of the others.

SMILES	PPC-1+TRAIL kill	FLuc inh counter	TRAIL sens C8	HSP90 inh	FLuc stim CS	STAT3 inh
CC1(C)Cc2c(sc(NC(=O)c3ccccc3)c2C(=O)O)CO1	19	59*	25	9	0.4	6
c1ccc(Nc2ccccn2)cc1	18	-2	-6	-6	1	15
CC(C)c1ccc(-n2cnn(-c3ncccc3[N+](=O)[O-])c2=O)cc1	26	54*	23	7	0.5	-4
Cc1cc(O)ccc1Nc1nc(-c2cccnc2)cs1	/	/	4	-1	/	/
O=C1C(=O)c2ccccc2C(O)=C1CCCCl	11	/	68*	9	/	/
CC(=O)c1ccc(S(=O)(=O)NCCC(=O)OCC(=O)N2CCCC2=O)cc1	/	/	-2	/	/	/
COC(=O)C1=C(C(=O)OC)[C@@H]2N(C)c3ccccc3[C@@]23C[C@@H](C(=O)OC)N(C(=O)c2cccs2)C3=N1	18	/	10	/	/	/
CCOc1ccc(CN(C)C(=O)[C@H](Cc2ccccc2)NC(=O)OCc2ccccc2)cc1OC	/	/	51*	-3	/	/
O=C(N/N=C\c1ccc(F)cc1)c1ccc(F)cc1	45	58*	14	-1	0.4	-5
COc1cccc2c1C(=O)c1c(O)c3c(c(O)c1C2=O)C[C@@](O)(C(=O)CO)C[C@@H]3O[C@H]1C[C@H](N)[C@H](O)[C@H](C)O1	54*	13	62*	7	0.9	-45
COc1cccc(OCc2nc3ccccc3[nH]2)c1	27	52*	32	-1	0.5	18
COC(=O)c1sc(N2C(=O)C(O)=C(C(=O)c3ccc(C)o3)C2c2cc(OC)ccc2OC)nc1C (configuration not stated)	/	/	-8	1	/	/
Cc1ccc(NC(=O)c2cnn(-c3ccccc3)c2C)cc1	/	/	45	11	/	/
CCC(=O)OCC(=O)c1cc(C)n(-c2ccc(Br)cc2)c1C	-3	59*	7	0	0.4	5
CCOc1cc(/C=N/NC(=O)CCn2nc(C)cc2C)ccc1O	4	/	-8	4	/	/
COCCSc1ccccc1C(=O)N1CCc2ccccc21	/	/	-12	0	/	/
COc1cc(/C=C/C(=O)NC(C)C2CC3CCC2C3)cc(OC)c1OC (configuration not stated)	/	/	9	-2	/	/
CC(C)N(C(=O)CSc1ccc(S(=O)(=O)N2CCCCC2)cn1)C(C)C	/	/	6	/	/	/
O=C(N/N=C/c1ccccc1Cl)c1ccc(F)cc1	29	78*	45	-2	0.2	24
O=C(c1cc2nc(-c3ccc(F)cc3)cc(C(F)(F)F)n2n1)N1CCCCC1c1cccnc1 (configuration not stated)	15	-5	22	4	1	57*
COc1cc(CCNC2=CC(=O)c3ncccc3C2=O)ccc1O	/	/	58*	/	/	/
O=C(Nc1ccccc1)C1Cc2c(-c3cccc(F)c3)ccnc2O1 (configuration not stated)	/	/	-8	/	/	/
NC(=S)n1[nH]c(-c2ccc([N+](=O)[O-])cc2)c(N=Nc2ccccc2[N+](=O)[O-])c1=O	13	-8	4	3	1.1	10
Cc1cc(C(=O)COC(=O)C2=COCCO2)c(C)n1-c1ccccc1	/	/	73*	/	/	/
COC(=O)c1ccc(COc2ccc(/C=N/O)cc2)o1	0	4	2	3	1	0
SMILES	PPC-1+TRAIL kill	FLuc inh counter	TRAIL sens C8	HSP90 inh	FLuc stim CS	STAT3 inh
COc1cccc(C=Nc2cc(C)cc(C)c2)c1O	27	-4	2	2	1	8
COc1ccc(C(=O)O/N=C(\N)c2ccc(Br)cc2)cc1	/	/	70*	-2	/	/
COc1ccc(-c2nsc3c(N4CCN(S(=O)(=O)c5ccccc5)CC4)ncnc23)cc1	-8	-4	/	/	1	/
Oc1ccc(-c2cn3ccccc3n2)cc1	38	/	63*	2	/	/
Clc1cccc(CSc2nc3ccncc3[nH]2)c1	28	75*	41	-2	0.2	9
CC(=O)Nc1ccc(S(=O)(=O)NCCC(=O)OCC(=O)c2cccc(Br)c2)cc1	/	/	-2	/	/	/
COc1cc2c3nnc(-c4ccc(F)cc4)c-3cn(Cc3cccc(F)c3)c2cc1OC	46	0	-9	-1	1	-9
Cc1nn(C)c(Cl)c1S(=O)(=O)N1CCC(CO)(CCc2ccccc2)CC1	5	-4	-6	0	1	5
Cc1cccc(-c2cc3c(nn2)-c2ccccc2C3=O)c1	35	62*	45	4	0.4	31
O=C(Nc1ccc(Cl)cn1)c1ccc(Oc2ccccc2)cc1	/	/	19	-2	/	/
CC(=O)[C@@]1(O)Cc2c(O)c3c(c(O)c2[C@H](O[C@H]2C[C@H](N)[C@H](O)[C@H](C)O2)C1)C(=O)c1ccccc1C3=O	/	/	82*	/	/	/
O=C(O)c1c[nH]c2nccnc12	/	/	11	/	/	/
Cc1ccc(Nc2nnc(SCC(=O)N(C)C3CCS(=O)(=O)C3)s2)cc1 (configuration not stated)	47	76*	41	-3	0.2	0
CC1CN/C(=C\C(=O)c2ccccc2)C(=O)N1 (configuration not stated)	24	20	2	2	0.8	7
CC(=O)Nc1ccc(NC(=O)CNC(=O)c2cccc(C)c2)cc1	/	/	10	-3	/	/
Cc1csc(=O)n1CCC(=O)OCC(=O)Nc1cc([N+](=O)[O-])ccc1Cl	/	/	3	/	/	/
Cc1cc(=O)[nH]c(S/C=C/c2ccccc2)n1	35	77*	36	5	0.2	11
COc1ccc(-c2cc(C(=O)NC(Cc3cc4ccccc4[nH]3)C(=O)O)c(C)o2)cc1OC (configuration not stated)	6	-1	6	2	1	-20
COc1ccc(C2C(C(=O)N3CCCC3)c3cc(OC)c(OC)cc3C(=O)N2C)cc1OC (configuration not stated)	15	-3	6	7	1	11
O=c1oc2ccccc2cc1-c1csc(Nc2nc3c(F)cccc3s2)n1	-1	9	53*	-2	0.9	-37
O=C(CC(Nc1ccc(Cl)cc1)C(=O)O)c1ccccc1 (configuration not stated)	44	69*	62*	-3	0.3	27
CSc1nc(N)nc2c1ncn2CC(=O)NCCCN1CCCC1=O	/	/	-11	/	/	/
Clc1ccc(-n2nnc(-c3ncc[nH]3)n2)cc1Cl	/	/	-2	/	/	/
CCc1ccc2nc(N)sc2c1	26	56*	24	-1	0.4	7
COc1ccc(NC(=S)N2CCCC2)c(OC)c1	12	-5	-7	0	1	9
O=C(Nc1nccs1)c1ccc(-c2ccccc2Cl)o1	10	46	40	-4	0.5	-8
COC(=O)[C@]12CCCCC=C1N(Cc1cccc3ccccc13)C(=O)[C@H](CC(=O)NCc1ccc(OC)c(OC)c1)C2	/	/	63*	/	/	/
OC[C@@H]1CN(Cc2ccncc2)C[C@H](n2cnc3c(N4CCCC4)ncnc32)O1	/	/	10	/	/	/
